OXTR potentiator = potentiates the human oxytocin receptor response. P30559. CHO-OTR cells, Fluo-8 calcium fluorescence, potentiator mode; 0% = oxytocin EC15, 100% = EC100. activation, % at 3 µM. 0.061% of 320,000 active. AID 2445;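 active = activation above that plate's cutoff, the mean activation of tested compounds plus 3 SD, cut at about 6.6% in these data, passing the limit was not always enough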;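 also: 100% uses oxytocin at 75 nM as the full agonist control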
Target sequence (P30559 whole entry, looked up): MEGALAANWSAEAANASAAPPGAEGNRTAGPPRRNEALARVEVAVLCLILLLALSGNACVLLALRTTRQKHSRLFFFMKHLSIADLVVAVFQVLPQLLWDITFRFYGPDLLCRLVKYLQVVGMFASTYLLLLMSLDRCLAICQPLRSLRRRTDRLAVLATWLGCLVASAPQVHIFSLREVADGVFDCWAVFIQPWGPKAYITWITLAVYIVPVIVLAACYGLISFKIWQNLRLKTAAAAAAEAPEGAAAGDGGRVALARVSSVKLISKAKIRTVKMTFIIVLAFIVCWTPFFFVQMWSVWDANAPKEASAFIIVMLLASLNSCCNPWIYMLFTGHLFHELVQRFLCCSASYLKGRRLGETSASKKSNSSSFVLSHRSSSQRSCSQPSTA
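Dosing: Single dose, 3.0 µM nominal final compound concentration | Material: Human OTR in CHO cells | Technique: Kinetic Fluo-8 calcium fluorescence | Benchmarks: EC15 oxytocin alone as 0%, 75 nM oxytocin as 100% | Probe or stimulus: Oxytocin at about EC15, sub-maximal agonist stimulus | Incubation: Compound 6 min at room temperature before oxytocin, 100 s read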
V1R ag counter = counter-screen for oxytocin receptor agonists: human V1a receptor agonists; 0.25% of 320,000 active; P37288; CHO-V1R cells, Fluo-8 calcium fluorescence, agonist mode; 0% DMSO, 100% 3 nM vasopressin; activation, % at 3 µM;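 active = activation above the mean activation of all tested compounds plus 3 SD, per screening run, cut at about 20% in these data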;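 also: signal is peak over basal fluorescence ratio across a 100 second FLIPR read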
OXTR ag = human OXTR agonism. 0.32% of 320,000 active. activation, % at 3 µM. AID 2435. CHO-OTR cells, Fluo-8 calcium fluorescence; normalized: DMSO 0%, oxytocin 100%;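 active = activation above the mean of all tested compounds plus 3 SD, cutoff set per screening run, cut at about 20% in these data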;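 also: peak over basal fluorescence ratio from a 100 s FLIPR kinetic read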
TRPN1 ag = activates the zebrafish TRPN1 channel. HEK293 zebrafish TRPN1-YFP, Fluo-8 calcium fluorescence; 100% = response to 87 µM carbachol. activation, % at 3 µM. 0.18% of 220,000 active;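 active = activation above its plate's cutoff, the mean activation of test wells on that plate plus 3 SD, cut at about 19% in these data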;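 also: 0% = DMSO alone and 100% = 87 µM carbachol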
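Material – zebrafish TRPN1-YFP in HEK293 cells · Doses – 3 µM single point · Schedule – dye 1 h 37 °C plus 30 min RT · Signal – Fluo-8 calcium fluorescence, excitation 470-495 nm, emission 515-575 nm · Read-out – % activation versus carbachol response · Control set – carbachol high, DMSO low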
TRPML3 ag = activates the human TRPML3 channel; Q8TDD5; HEK293 TRPML3-YFP, Fluo-8 calcium fluorescence; 100% = the carbachol control signal; activation, % at 3 µM; 0.29% of 220,000 active;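 active = activation above its plate's cutoff, the mean activation of the plate's test wells plus 3 SD, cut at about 12% in these data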;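 also: 0% = DMSO only wells and 100% = carbachol wells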
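system = HEK293 cells stably carrying human TRPML3-YFP | doses = one concentration, 3 µM nominal, 0.3% DMSO | timing = dye loading 1 h 37 °C then 30 min ambient, 125 s read | detection = Fluo-8 calcium dye fluorescence, ex 470-495, em 515-575 nm | benchmarks = high control carbachol 87 µM, low control DMSO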
OXTR ag confirm = human OXTR agonism, confirmation | activation, % at 3 µM | 20% of 390 active | shares compounds with OXTR ag | CHO-OTR cells, Fluo-8 calcium fluorescence, agonist;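 active = mean activation above about 20% derived from the earlier single-dose screen, limit read from the data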;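 also: peak over minimum fluorescence ratio per well during a 100 second FLIPR read; 0% = DMSO alone and 100% = oxytocin high control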
V1R ag counter 3x = activates V1a receptor in oxytocin agonist counter-screen; CHO-V1R cells, Fluo-8 calcium fluorescence; 10% of 390 active; shares compounds with OXTR ag; activation, % at 3 µM; AID 434991;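 active = mean activation over triplicate exceeds the hit threshold set in the earlier primary screen, cut at about 20% in these data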;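 also: peak over basal fluorescence ratio within a 100 second read; 0% = DMSO alone and 100% = 3 nM vasopressin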
Numbers without * were called inactive. In the library only some 0.55% were active in any assay of this set; here they are far more common.

How did Cc1cc(C)c(S(=O)(=O)c2ccccc2C)c(SCC(C)C)n1 do in these assays?
OXTR potentiator: -13.1; V1R ag counter: 0.1; OXTR ag: -1.0; TRPN1 ag: -0.2; TRPML3 ag: 0.8

Results for Cc1ccc(S(=O)(=O)c2nnn3c2nc(NC2CCN(Cc4ccccc4)CC2)c2ccccc23)cc1C ?
OXTR potentiator: -10.4; V1R ag counter: -0.4; OXTR ag: 20.3*; OXTR ag confirm: -0.6; V1R ag counter 3x: -0.2

Results for CCCc1nnc(NC(=O)Cn2c(=O)oc3ccccc32)s1 ?
OXTR potentiator: -20.9; V1R ag counter: 5.2; OXTR ag: 7.8; TRPN1 ag: 0.8; TRPML3 ag: 0.8

How did O=C(Nc1ccc(S(=O)(=O)N2CCCCC2)cc1)c1ccc(CN2CCOCC2)cc1 do in these assays?
OXTR potentiator: -12.1; V1R ag counter: 16.8; OXTR ag: 20.1*; TRPN1 ag: 11.7; TRPML3 ag: 5.8; OXTR ag confirm: 6.7; V1R ag counter 3x: 8.8

How did COc1cc(C(=O)NCc2cccnc2)ccc1OCC(=O)Nc1cccc(C(F)(F)F)c1 do in these assays?
OXTR potentiator: -7.9; V1R ag counter: 17.7; OXTR ag: 23.2*; OXTR ag confirm: 6.8; V1R ag counter 3x: 7.6

How did Nc1nonc1-n1nnc(C(=O)N/N=C/c2cccnc2)c1CSc1ccccc1 do in these assays?
OXTR potentiator: -6.7; V1R ag counter: 15.2; OXTR ag: 9.8

What do the screens show for `Cc1ccc(NC(=O)CN2C(=O)C(=O)N(C3CCCC3)C2=O)c(Cl)c1`?
OXTR potentiator: -5.2; V1R ag counter: 0.0; OXTR ag: -1.6

How did Cc1ccc(C(=O)NC(=S)NNC(=O)c2ccccc2O)cc1 do in these assays?
OXTR potentiator: -23.2; V1R ag counter: 11.4; OXTR ag: 21.6*; OXTR ag confirm: 35.0*; V1R ag counter 3x: 29.8*

Results for O=C(C[C@H]1C/C=C\CC[C@H](Cc2ccc(F)cc2)C(=O)O[C@H](c2ccccc2)CNC1=O)N[C@H](CO)Cc1ccccc1 ?
OXTR potentiator: -9.2; V1R ag counter: 2.0; OXTR ag: 1.4

What do the screens show for `CC(C(=O)NC1(C#N)CCCCC1)N(C)CC(=O)Nc1ccc(Cl)c(Cl)c1` (stereo not drawn)?
OXTR potentiator: -10.7; V1R ag counter: 13.5; OXTR ag: 12.7

Results for COc1ccccc1C(=O)NNC(=S)NC(=O)c1cc(OC)c(OC)c(OC)c1 ?
OXTR potentiator: -18.4; V1R ag counter: 12.3; OXTR ag: 21.1*; TRPN1 ag: 2.6; TRPML3 ag: 1.8; OXTR ag confirm: 7.7; V1R ag counter 3x: 18.9

Results for CCC1(c2ccc(F)cc2)NC(=O)N(CC(=O)Nc2ccc(N3CCCCC3)cc2)C1=O (stereo not drawn) ?
OXTR potentiator: -17.5; V1R ag counter: 15.4; OXTR ag: 27.2*; OXTR ag confirm: 16.1; V1R ag counter 3x: 14.1

What do the screens show for `CN(c1ccccc1)c1ccc(/C=C/[N+](=O)[O-])cc1`?
OXTR potentiator: -11.7; V1R ag counter: 15.2; OXTR ag: 28.8*; TRPN1 ag: 16.5; TRPML3 ag: 10.1; OXTR ag confirm: 25.6*; V1R ag counter 3x: 32.4*

Results for CC(C)(CNC(=O)c1ccc(S(=O)(=O)Nc2ccc(Cl)cc2)cc1)N1CCOCC1 ?
OXTR potentiator: -11.8; V1R ag counter: 14.8; OXTR ag: 21.4*; OXTR ag confirm: 9.9; V1R ag counter 3x: 5.7

How did COc1cccc(CC(=O)OCC(=O)NCCc2ccc(F)cc2)c1 do in these assays?
OXTR potentiator: -5.8; V1R ag counter: -0.3; OXTR ag: -1.2

Results for COc1ccc(C(CCN2CCCCC2)c2c(OC)cc(OC)c3c(-c4ccccc4)cc(=O)oc23)cc1 (stereo not drawn) ?
OXTR potentiator: -16.3; V1R ag counter: 16.4; OXTR ag: 21.2*; OXTR ag confirm: 9.3; V1R ag counter 3x: 6.8

Screening data deposited in PubChem BioAssay by The Scripps Research Institute Molecular Screening Center.
